Test [1] deals with HeLa. In words: Cytotoxicity against human HeLa cells. The test is classed as functional, cell-based. Summed up:
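HeLa cells seeded at 6000 cells/well and cultured 12 h in RPMI with 10% FBS. Medium then replaced with 5% FBS-RPMI containing test concentrations, 22 h incubation. MTS added and reduction read 2 h later by absorbance at 492 nm, with 690 nm as background.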

The test system of test [2] is THP-1. Kind of test: Cytotoxicity against human THP1 cells. The test is classed as functional, cell-based.
Test [3] in a line: Cytotoxicity against mouse JB6Cl41 cells. As to conditions: JB6 Cl41. The test is classed as functional, cell-based.
Test [4] is described as follows: Decrease in UVB induced AP1 dependent transcription in mouse JB6 Cl41 cells at 0.7 ug/ml by luciferase assay. In kind it is functional. On the set-up: scale not given: the % may be the effect or the level left. Summed up: (§1)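 JB6-LucAP-1 reporter cells activated with EGF (10 ng/mL), TPA (20 ng/mL) or UVB (4 kJ/m2), plated at 6 × 10^3/well in 5% FBS/MEM and kept 24 h. Compound added in 0.1% FBS-MEM for 24 h. Cells lysed 1 h at room temperature, then luciferase luminescence read. Two independent experiments, five samples per concentration.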

Test [5] in a line: Decrease in TPA induced AP1 dependent transcription in mouse JB6 Cl41 cells at 1.1 ug/ml by luciferase assay. The test is classed as functional. More on the design: scale not given: the % may be the effect or the level left. Summed up: as §1
The nature of test [6]: Decrease in EGF induced AP1 dependent transcription in mouse […] cells at 1.1 ug/ml by luciferase assay. More on the design: scale not given: the % may be the effect or the level left. The test is classed as functional. The gist of the method:
as §1

Test [7] can be described thus: Decrease in EGF induced NFKappaB dependent transcription in mouse JB6 Cl41 cells at 0.7 ug/ml by luciferase assay. The test is classed as functional. More on the design: scale not given: the % may be the effect or the level left. Summed up:
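JB6-LucNF-κB reporter cells activated with EGF (10 ng/mL), plated at 6 × 10^3/well in 5% FBS/MEM and kept 24 h. Compound added in 0.1% FBS-MEM for 24 h. Cells lysed 1 h at room temperature, then luciferase luminescence read. Two independent experiments, five samples per concentration.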

Test [8] in a line: Inhibition EGF induced mouse JB6 P+Cl41 cells colony formation in soft agar. The test is classed as functional. The gist of the method: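 JB6 P+ Cl41 cells (8 × 10^3/mL) activated with EGF (10 ng/mL), in 0.33% BME agar with 10% FBS over a 0.5% BME agar layer, compound in both layers. Kept 1 week at 37 °C, 5% CO2. Colonies scored by microscopy and INCC50 derived. Two independent experiments in triplicate.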

The nature of test [9]: Increase in p53 dependent transcription in mouse JB6 Cl41 cells at 1.8 ug/ml by luciferase assay. In kind it is functional. Summed up: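 JB6-Lucp53 reporter cells, not activated, plated at 6 × 10^3/well in 5% FBS/MEM and kept 24 h. Compound added in 0.1% FBS-MEM for 24 h. Cells lysed 1 h at room temperature, then luciferase luminescence read. Two independent experiments, five samples per concentration.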

SMILES strings stand for the structures.

Broadly, the IC50 is the point on the concentration scale where inhibition reaches its midpoint. `CO[C@@H]1[C@@H](O)[C@H](O[C@@H]2[C@@H](O)[C@H](O[C@H]3[C@H](O)[C@@H](O[C@@H]4OC[C@@H](O)[C@H](O)[C@H]4O)[C@H](O[C@H]4[C@H](OC5CC[C@]6(C)[C@H]7CCC89C(=O)O[C@@](C)(CCCC(C)C)C8[C@@H](OC(C)=O)C[C@@]9(C)C7=CC[C@H]6C5(C)C)OC[C@@H](OS(=O)(=O)[O-])[C@@H]4O)O[C@@H]3C)OC[C@H]2O)O[C@H](CO)[C@H]1O.[Na+]` (stereo partly specified) [FRONDOSIDE A]: the IC50 in [1] is 2.1 µg/mL; in [2], 4.5 µg/mL; in [3], 5.9 µg/mL. Besides, the Activity in [4] is on record as 41%; in test [5] it was 20%; in [6], 51%; in test [7], 37%; in test [9], 39%. The INCC50 in test [8] worked out at 0.8 µg/mL.
In test [1], `C=C(C)CCC[C@]1(C)OC(=O)C23CC[C@H]4C(=CC[C@H]5C(C)(C)C(O[C@@H]6OC[C@@H](OS(=O)(=O)[O-])[C@H](O)[C@H]6O[C@@H]6O[C@H](CO)[C@@H](O[C@@H]7O[C@H](CO)[C@@H](O)[C@H](O[C@@H]8O[C@H](CO)[C@@H](O)[C@H](OC)[C@H]8O)[C@H]7O)[C@H](O)[C@H]6O[C@@H]6OC[C@@H](O)[C@H](O)[C@H]6O)CC[C@]45C)[C@]2(C)C[C@H](OC(C)=O)C31.[Na+]` (stereo partly specified) [OKHOTOSIDE B1] gave an IC50 of 34 µg/mL.
The compound `C=C(C)CCC[C@]1(C)OC(=O)C23CC[C@H]4C(=CC[C@H]5C(C)(C)C(O[C@@H]6OC[C@@H](OS(=O)(=O)[O-])[C@H](O)[C@H]6O[C@@H]6O[C@H](CO)[C@@H](O[C@@H]7O[C@H](COS(=O)(=O)[O-])[C@@H](O)[C@H](O[C@@H]8O[C@H](CO)[C@@H](O)[C@H](OC)[C@H]8O)[C@H]7O)[C@H](O)[C@H]6O[C@@H]6OC[C@@H](O)[C@H](O)[C@H]6O)CC[C@]45C)[C@]2(C)C[C@H](OC(C)=O)C31.[Na+].[Na+]` (stereo partly specified) [OKHOTOSIDE B2] came in with an IC50 in test [1] of 13 µg/mL.
